Laboratory results as given in ChEMBL document CHEMBL3102806, “1,2,4-Triazole/oxime hybrids as new strategy for nitric oxide donors: Synthesis, anti-inflammatory, ulceroginicity and antiproliferative activities” (Eur J Med Chem, 2014).

Tests used:
SK-OV-3 = experiment: Growth inhibition of human SKOV3 cells assessed as cell growth at 10^-5 M after 48 hrs by sulforhodamine B assay relative to control; type: functional; conditions: SK-OV-3, 48 h, read-out: Activity
How it was run: (§1)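 NCI primary screen across about 60 human tumour cell lines. Single dose of 10^-5 M, cultures incubated 48 h, end point by sulforhodamine B protein staining read spectrophotometrically. Results are given as percent growth of treated cells relative to untreated control cells.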

COLO 205 = experiment: Growth inhibition of human COLO205 cells assessed as cell growth at 10^-5 M after 48 hrs by sulforhodamine B assay relative to control; type: functional; conditions: COLO 205, 48 h, read-out: Activity
How it was run: (§2)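 NCI ~60 human tumour cell line screen. Single concentration of 10^-5 M added to cultures for 48 h. End point by sulforhodamine B protein staining read spectrophotometrically. Percent growth relative to untreated control cells.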

BT-549 = experiment: Growth inhibition of human BT549 cells assessed as cell growth at 10^-5 M after 48 hrs by sulforhodamine B assay relative to control; type: functional; conditions: BT-549, 48 h, read-out: Activity; how it was run: as §2
[1] = Growth inhibition of human HCC2998 cells assessed as cell growth at 10^-5 M after 48 hrs by sulforhodamine B assay relative to control; type: functional; conditions: HCC 2998, 48 h, read-out: Activity; how it was run: as §2
[2] = Induction of nitric oxide release in phosphate buffer at 10^-4 M at pH 7.4 after 4 hrs by Griess colorimetric method in presence of N-acetylcysteine; type: physicochemical; conditions: pH 7.4, 4 h, 100 µM
How it was run: (§3)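 Final drug concentration 10^-4 M, added from DMF into 1:1 50 mM phosphate buffer (pH 7.4)/MeOH containing 5 × 10^-4 M N-acetylcysteine, at 37 °C. Nitrite read with Griess reagent after 10 min at room temperature, absorbance at 546 nm. Calibration with sodium nitrite standards (10–80 nmol/ml). Reported as mol NO per mol, n = 4 reaction mixtures.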

NCI-H460 = experiment: Growth inhibition of human NCI-H460 cells assessed as cell growth at 10^-5 M after 48 hrs by sulforhodamine B assay relative to control; type: functional; conditions: NCI-H460, 48 h, read-out: Activity
How it was run: (§4)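 NCI primary screen, one-dose format across about 60 human tumour cell lines. Single addition at 10^-5 M with 48 h incubation; SRB protein-binding dye end point read spectrophotometrically. Reported as percent growth of treated cells versus untreated controls.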

SK-MEL-28 = experiment: Growth inhibition of human SK-MEL-28 cells assessed as cell growth at 10^-5 M after 48 hrs by sulforhodamine B assay relative to control; type: functional; conditions: SK-MEL-28, 48 h, read-out: Activity; how it was run: as §1
SNB-75 = experiment: Growth inhibition of human SNB75 cells assessed as cell growth at 10^-5 M after 48 hrs by sulforhodamine B assay relative to control; type: functional; conditions: SNB-75, 48 h, read-out: Activity; how it was run: as §1
SNB-19 = experiment: Growth inhibition of human SNB19 cells assessed as cell growth at 10^-5 M after 48 hrs by sulforhodamine B assay relative to control; type: functional; conditions: SNB-19, 48 h, read-out: Activity; how it was run: as §1
[3] = Growth inhibition of human UO31 cells assessed as cell growth at 10^-5 M after 48 hrs by sulforhodamine B assay relative to control; type: functional; conditions: UO-31, 48 h, read-out: Activity; how it was run: as §1
Rattus norvegicus = experiment: Ulcerogenic activity in albino rat carrageenan-induced paw edema model assessed as ulcer index at 0.28 mmol/kg, po (reference value: 0.60 +/- 0.05); type: toxicity, organism-based; conditions: in vivo
How it was run: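 Rats given the compound orally at 0.28 mmol/kg, suspended in 0.5% aqueous CMC; vehicle-only control, n = 4 per group. Gastric ulcers graded by area: I (<1 mm²), II (1–3 mm²), III (>3 mm²). Ulcer index = 1×(level I count) + 2×(level II) + 3×(level III). Mean ± SEM, one-way ANOVA versus control.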

IGROV-1 = experiment: Growth inhibition of human IGROV1 cells assessed as cell growth at 10^-5 M after 48 hrs by sulforhodamine B assay relative to control; type: functional; conditions: IGROV-1, 48 h, read-out: Activity; how it was run: as §2
CAKI-1 = experiment: Growth inhibition of human CAKI-1 cells assessed as cell growth at 10^-5 M after 48 hrs by sulforhodamine B assay relative to control; type: functional; conditions: CAKI-1, 48 h, read-out: Activity; how it was run: as §2
MDA-MB-468 = experiment: Growth inhibition of human MDA-MB-468 cells assessed as cell growth at 10^-5 M after 48 hrs by sulforhodamine B assay relative to control; type: functional; conditions: MDA-MB-468, 48 h, read-out: Activity; how it was run: as §4
M14 = experiment: Growth inhibition of human M14 cells assessed as cell growth at 10^-5 M after 48 hrs by sulforhodamine B assay relative to control; type: functional; conditions: M14, 48 h, read-out: Activity; how it was run: as §4
[4] = Induction of nitric oxide release in phosphate buffer at 10^-4 M at pH 7.4 after 6 hrs by Griess colorimetric method in presence of N-acetylcysteine; type: physicochemical; conditions: pH 7.4, 6 h, 100 µM; how it was run: as §3
PC-3 = experiment: Growth inhibition of human PC3 cells assessed as cell growth at 10^-5 M after 48 hrs by sulforhodamine B assay relative to control; type: functional; conditions: PC-3, 48 h, read-out: Activity; how it was run: as §4
[5] = Induction of nitric oxide release in HCl buffer at 10^-4 M at pH 1 after 1 hr by Griess colorimetric method in presence of N-acetylcysteine; type: physicochemical; conditions: pH 1, 1 h, 100 µM
How it was run: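 Same Griess nitrite procedure at 10^-4 M final drug with N-acetylcysteine at 37 °C, but with 0.1 N HCl (pH 1) in place of the pH 7.4 phosphate buffer. Absorbance at 546 nm against a sodium nitrite calibration curve.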

NCI-H226 = experiment: Growth inhibition of human NCI-H226 cells assessed as cell growth at 10^-5 M after 48 hrs by sulforhodamine B assay relative to control; type: functional; conditions: NCI-H226, 48 h, read-out: Activity; how it was run: as §4
HCT-116 = experiment: Growth inhibition of human HCT116 cells assessed as cell growth at 10^-5 M after 48 hrs by sulforhodamine B assay relative to control; type: functional; conditions: HCT-116, 48 h, read-out: Activity; how it was run: as §2
786-0 = experiment: Growth inhibition of human 786-0 cells assessed as cell growth at 10^-5 M after 48 hrs by sulforhodamine B assay relative to control; type: functional; conditions: 786-0, 48 h, read-out: Activity; how it was run: as §2
A549 = experiment: Growth inhibition of human A549/ATCC cells assessed as cell growth at 10^-5 M after 48 hrs by sulforhodamine B assay relative to control; type: functional; conditions: A549, 48 h, read-out: Activity; how it was run: as §2
[6] = Growth inhibition of human RXF393 cells assessed as cell growth at 10^-5 M after 48 hrs by sulforhodamine B assay relative to control; type: functional; conditions: RXF 393, 48 h, read-out: Activity; how it was run: as §4
[7] = Growth inhibition of human SF539 cells assessed as cell growth at 10^-5 M after 48 hrs by sulforhodamine B assay relative to control; type: functional; conditions: SF-539, 48 h, read-out: Activity; how it was run: as §4
TK-10 = experiment: Growth inhibition of human TK10 cells assessed as cell growth at 10^-5 M after 48 hrs by sulforhodamine B assay relative to control; type: functional; conditions: TK-10, 48 h, read-out: Activity; how it was run: as §1

Q: For `C/C(=N\O)c1ccc(NC(=O)CSc2nnc(-c3ccccc3)n2-c2ccccc2)cc1`, which growth at 10 µM (SK-OV-3) is on record?
A: 80.5%

Q: What about the growth at 10 µM (COLO 205) of the same compound?
A: 91.1%

Q: What about the growth at 10 µM (BT-549) of the same compound?
A: 75.3%

Q: What about the growth at 10 µM [1] of the same compound?
A: 28.6%

Q: What about the Activity [2] of the same compound?
A: 0.23 mol/mol

Q: And the growth at 10 µM (NCI-H460)?
A: -34.7%

Q: And the growth at 10 µM (SK-MEL-28)?
A: 48.6%

Q: And the growth at 10 µM (SNB-75)?
A: 59.2%

Q: What about the growth at 10 µM (SNB-19) of the same compound?
A: 45.8%

Q: And the growth at 10 µM [3]?
A: 90.6%

Q: And the UI (Rattus norvegicus)?
A: 0.95

Q: And the growth at 10 µM (IGROV-1)?
A: 81.4%

Q: And the growth at 10 µM (CAKI-1)?
A: 99.9%

Q: What about the growth at 10 µM (MDA-MB-468) of the same compound?
A: 90.4%

Q: And the growth at 10 µM (M14)?
A: 100%

Q: What about the Activity [4] of the same compound?
A: 0.16 mol/mol

Q: What about the growth at 10 µM (PC-3) of the same compound?
A: 104%

Q: What about the Activity [5] of the same compound?
A: Not Active

Q: And the growth at 10 µM (NCI-H226)?
A: 72.4%

Q: And the growth at 10 µM (HCT-116)?
A: 97.5%

Q: And the growth at 10 µM (786-0)?
A: 92.7%

Q: What about the growth at 10 µM (A549) of the same compound?
A: 81.9%

Q: And the growth at 10 µM [6]?
A: 72.5%

Q: And the growth at 10 µM [7]?
A: 97.2%

Q: What about the growth at 10 µM (TK-10) of the same compound?
A: 73.7%

Q: What does the source list for `COc1ccc(-c2nnc(SCC(=O)Nc3ccc(/C(C)=N/O)cc3)n2-c2ccccc2)cc1OC`?
A: growth at 10 µM (SK-OV-3): 4.74%; growth at 10 µM (COLO 205): 99.1%; growth at 10 µM (BT-549): 65.2%; growth at 10 µM [1]: 94%; Activity [2]: 0.39 mol/mol; growth at 10 µM (NCI-H460): 102%; growth at 10 µM (SK-MEL-28): 87.3%; growth at 10 µM (SNB-75): -16.5%; growth at 10 µM (SNB-19): 75.8%; growth at 10 µM [3]: 104%; UI (Rattus norvegicus): 1.11; growth at 10 µM (IGROV-1): 70.9%; growth at 10 µM (CAKI-1): 87.4%; growth at 10 µM (MDA-MB-468): 78.5%; growth at 10 µM (M14): 89.9%; Activity [4]: 0.31 mol/mol; growth at 10 µM (PC-3): 110%; Activity [5]: Not Active; growth at 10 µM (NCI-H226): 81.9%; growth at 10 µM (HCT-116): 69.2%; growth at 10 µM (786-0): 64.5%; growth at 10 µM (A549): 70.7%; growth at 10 µM [6]: 32.4%; growth at 10 µM [7]: 43%; growth at 10 µM (TK-10): 41.1%
